In ChEMBL document CHEMBL1149585, “Toward the development of chemoprevention agents. Part 1: Design, synthesis, and anti-inflammatory activities of a new class of 2,5-disubstituted-dioxacycloalkanes” (Bioorg Med Chem, 2007):

Assays:
Mus musculus [1] = experiment: Antiinflammatory activity against xylene-induced ear edema in Kunming mouse assessed as edema weight at 20 mg/kg, po after 2 hrs relative to control; format: functional
How it was run: (§1)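 Male Kunming mice (groups of 12; n = 11 per table footnote) were dosed orally as a suspension in 0.5% CMC, with CMC vehicle and positive control groups. After 30 min, 0.03 ml xylene went on both surfaces of the right ear, with the left ear as control. Mice were killed 2 h later. 7 mm ear punches were weighed, and edema was taken as right minus left weight. Groups were compared by one-way ANOVA, p < 0.05.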

Mus musculus [2] = experiment: Inhibition of xylene-induced ear edema in Kunming mouse at 30 mg/kg, po after 2 hrs relative to control; format: functional; how it was run: as §1
Mus musculus [3] = experiment: Antiinflammatory activity against xylene-induced ear edema in Kunming mouse assessed as edema weight at 30 mg/kg, po after 2 hrs relative to control; format: functional; how it was run: as §1
Mus musculus [4] = experiment: Inhibition of xylene-induced ear edema in Kunming mouse at 20 mg/kg, po after 2 hrs relative to control; format: functional; how it was run: as §1
Mus musculus [5] = experiment: Toxicity in mouse assessed as tail bleeding time at 200 mg/kg, po after 30 mins; format: organism-based; set-up: dose 200 mg/kg, route oral; details: in vivo, 0.5 h
How it was run: (§2)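 Male mice (18–22 g) were dosed orally, and bleeding time was recorded before dosing and at each post-dose time. Each mouse was held in a tube with its tail protruding, and a 2 mm tail cut was made. Blood was wiped away with tissue every 30 s until bleeding ceased, and the time was recorded. The comparison group received NS.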

Mus musculus [6] = experiment: Toxicity in mouse assessed as tail bleeding time at 200 mg/kg, po after 45 mins; format: organism-based; set-up: dose 200 mg/kg, route oral; details: in vivo, 0.75 h; how it was run: as §2
Mus musculus [7] = experiment: Toxicity in mouse assessed as tail bleeding time at 200 mg/kg, po after 60 mins; format: organism-based; set-up: dose 200 mg/kg, route oral; details: in vivo, 1 h; how it was run: as §2
Mus musculus [8] = experiment: Toxicity in mouse assessed as tail bleeding time at 200 mg/kg, po after 90 mins; format: organism-based; set-up: dose 200 mg/kg, route oral; details: in vivo, 1.5 h; how it was run: as §2

Row | Structure (SMILES) | Activity (Mus musculus [1]) [mg] | inhibition in vivo at 20 mg/kg (Mus musculus [4]) [%] | Activity (Mus musculus [5]) [s] | Activity (Mus musculus [6]) [s] | Activity (Mus musculus [7]) [s] | Activity (Mus musculus [8]) [s] | other results
1 | O=C(Cc1ccccc1)NC(CO)CCO (single isomer, unassigned) | 3.44 | – | – | – | – | – | –
2 | CC(O)C(CO)NC(=O)Cc1ccccc1 (single isomer, unassigned) | 3.35 | – | – | – | – | – | –
3 | O=C/C=C/c1ccccc1 | 3.4 | – | – | – | – | – | –
4 | Cc1ccc(C=O)cc1 | 3.72 | – | – | – | – | – | –
5 | O=C(NC(CO)CO)c1ccccc1 | 3.25 | – | – | – | – | – | –
6 | O=Cc1ccccc1 [BENZALDEHYDE] | 3.45 | – | – | – | – | – | –
7 | O=Cc1ccc(Cl)cc1 | 3.8 | – | – | – | – | – | –
8 | O=Cc1cccc([N+](=O)[O-])c1 [3-NITROBENZALDEHYDE] | 3.5 | – | – | – | – | – | –
9 | O=C(Cc1ccccc1)NC(CO)CCCO (single isomer, unassigned) | 3.53 | – | – | – | – | – | –
10 | O=C(N[C@H](CO)CCCO)c1ccccc1 | 3.38 | – | – | – | – | – | –
11 | CC(=O)Oc1ccccc1C(=O)O [ASPIRIN] | – | – | – | – | – | – | inhibition in vivo at 30 mg/kg (Mus musculus [2]): 40.7%; Activity (Mus musculus [3]): 1.85 mg
12 | C[C@@H](O)[C@H](CO)NC(=O)c1ccccc1 | 3.32 | – | – | – | – | – | –
13 | O=C(Cc1ccccc1)N[C@H]1CO[C@@H](c2cccc([N+](=O)[O-])c2)OC1 | – | 41.3 | 117.7 | 118.5 | 119.2 | 118.6 | –
14 | O=C(N[C@H]1CO[C@H](c2ccc([N+](=O)[O-])cc2)OC1)c1ccccc1 | – | 48.7 | 119.5 | 117.7 | 118.6 | 118.9 | –
15 | Cc1ccc([C@H]2OC[C@@H](NC(=O)Cc3ccccc3)[C@H](C)O2)cc1 | – | 41 | 117.9 | 118.6 | 119 | 118.5 | –
16 | O=Cc1ccc([N+](=O)[O-])cc1 | 3.39 | – | – | – | – | – | –
17 | O=C(Cc1ccccc1)NC(CO)CO | 3.88 | – | – | – | – | – | –
18 | O=C(Cc1ccccc1)N[C@H]1CO[C@H](c2cccc([N+](=O)[O-])c2)OC1 | – | 42.6 | 117.7 | 118.5 | 119.2 | 118.6 | –
19 | C[C@@H]1O[C@@H](c2ccc([N+](=O)[O-])cc2)OC[C@H]1NC(=O)c1ccccc1 | – | 57.4 | 118.4 | 119.2 | 117.2 | 118.9 | –
20 | C[C@@H]1O[C@@H](c2cccc([N+](=O)[O-])c2)OC[C@H]1NC(=O)c1ccccc1 | – | 42 | 118.9 | 119.2 | 117.4 | 118.3 | –
21 | C[C@@H]1O[C@H](c2ccc([N+](=O)[O-])cc2)OC[C@H]1NC(=O)c1ccccc1 | – | 55.4 | 117.8 | 118.1 | 118.8 | 119 | –
22 | C[C@@H]1O[C@H](c2cccc([N+](=O)[O-])c2)OC[C@H]1NC(=O)Cc1ccccc1 | – | 46.5 | 120.1 | 118.7 | 118.5 | 118.6 | –
23 | O=C(N[C@H](CO)CCO)c1ccccc1 | 4.01 | – | – | – | – | – | –
